In brackets after ≈: the same amount, converted by molar mass.
Experiments:
[1] = Metabolic stability in human liver microsomes assessed as compound remaining after 60 mins in presence of UDPGA; assay type: ADME, Microsome; conditions: read-out: Stability
[2] = Apparent permeability from apical to basolateral side in MDCK2 cells at 5 uM after 120 mins; assay type: ADME, cell-based, Canis lupus familiaris, MDCK-II; conditions: dog, MDCK
[3] = Oxidative metabolic stability in human liver microsomes assessed as compound remaining after 30 mins; assay type: ADME, Microsome; conditions: read-out: Stability
Summary of the method: (§1)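 Liver microsomes, mouse or human, were incubated with the compound for 30 min under oxidative conditions. The read-out is the percent of parent compound remaining.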

[4] = target: Mitogen-activated protein kinase 8 (Homo sapiens, UniProt P45983); experiment: Inhibition of JNK1 by TR-FRET assay
Summary of the method: (§2)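 IC50s were determined at a single fixed ATP concentration, and each value is the mean of at least three independent experiments.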

[5] = Metabolic stability in mouse liver microsomes assessed as compound remaining after 60 mins in presence of UDPGA; assay type: ADME, Microsome; conditions: read-out: Stability
[6] = target: T1, Mitogen-activated protein kinase 10 (Homo sapiens, UniProt P53779); experiment: Inhibition of JNK3 by TR-FRET assay; summary of the method: as §2
[7] = Oxidative metabolic stability in mouse liver microsomes assessed as compound remaining after 30 mins; assay type: ADME, Microsome; conditions: read-out: Stability; summary of the method: as §1
[8] = target: Mitogen-activated protein kinase 9 (Homo sapiens, UniProt P45984); experiment: Inhibition of JNK2 by TR-FRET assay; summary of the method: as §2
[9] = Efflux ratio, permeability from apical to basolateral side to basolateral to apical side in MDR1 expressing MDCK2 cells at 5 uM after 120 mins; assay type: ADME, cell-based, Canis lupus familiaris; conditions: dog, mdck-ii, 2 h
[10] = target: Protein kinase C beta type (Homo sapiens) (UniProt P05771); experiment: Inhibition of PRKCB1 at 10 uM
[11] = target: Cyclin-dependent kinase 2/cyclin A (Homo sapiens) (UniProt P24941+P20248+P78396); experiment: Inhibition of CDK2/cyclin A at 10 uM; assay type: protein-complex assay
[12] = target: Dual specificity protein kinase TTK (Homo sapiens) (UniProt P33981); experiment: Inhibition of TTK at 10 uM
[13] = target: Tyrosine-protein kinase JAK1 (Homo sapiens) (UniProt P23458); experiment: Inhibition of JAK1 at 10 uM
[14] = target: Protein-tyrosine kinase 2-beta (Homo sapiens) (UniProt Q14289); experiment: Inhibition of PTK2B at 10 uM
[15] = target: Calcium/calmodulin-dependent protein kinase type II subunit alpha (Homo sapiens) (UniProt Q9UQM7); experiment: Inhibition of CAMK2A at 10 uM
[16] = target: Receptor tyrosine-protein kinase erbB-4 (Homo sapiens) (UniProt Q15303); experiment: Inhibition of ERBB4 at 10 uM
[17] = target: RAC-alpha serine/threonine-protein kinase (Homo sapiens) (UniProt P31749); experiment: Inhibition of AKT1 at 10 uM
[18] = target: Serine/threonine-protein kinase 3 (Homo sapiens) (UniProt Q13188); experiment: Inhibition of STK3 at 10 uM
[19] = target: Macrophage colony-stimulating factor 1 receptor (Homo sapiens) (UniProt P07333); experiment: Inhibition of CSF1R at 10 uM
[20] = target: Serine/threonine-protein kinase MARK2 (Homo sapiens) (UniProt Q7KZI7); experiment: Inhibition of MARK2 at 10 uM
[21] = target: Tyrosine-protein kinase ABL1 (Homo sapiens) (UniProt P00519); experiment: Inhibition of ABL1 at 10 uM
[22] = target: Rho-associated protein kinase 2 (Homo sapiens) (UniProt O75116); experiment: Inhibition of ROCK2 at 10 uM
[23] = target: Serine/threonine-protein kinase PAK 4 (Homo sapiens) (UniProt O96013); experiment: Inhibition of PAK4 at 10 uM
[24] = target: T1, Mitogen-activated protein kinase 10; experiment: Inhibition of MAPK10 at 10 uM
[25] = target: RAF proto-oncogene serine/threonine-protein kinase (Homo sapiens) (UniProt P04049); experiment: Inhibition of RAF1 at 10 uM
[26] = target: Proto-oncogene tyrosine-protein kinase receptor Ret (Homo sapiens) (UniProt P07949); experiment: Inhibition of RET at 10 uM
[27] = target: Tyrosine-protein kinase SYK (Homo sapiens) (UniProt P43405); experiment: Inhibition of SYK at 10 uM
[28] = Selectivity ratio of IC50 for JNK1 to IC50 for JNK3
[29] = target: Glycogen synthase kinase-3 beta (Homo sapiens) (UniProt P49841); experiment: Inhibition of GSK3B at 10 uM
[30] = target: Platelet-derived growth factor receptor alpha (Homo sapiens) (UniProt P16234); experiment: Inhibition of PDGFRA at 10 uM
[31] = target: Serine/threonine-protein kinase PLK1 (Homo sapiens) (UniProt P53350); experiment: Inhibition of PLK1 at 10 uM
[32] = target: Serine/threonine-protein kinase PLK2 (Homo sapiens) (UniProt Q9NYY3); experiment: Inhibition of PLK2 at 10 uM
[33] = target: Insulin receptor (Homo sapiens) (UniProt P06213); experiment: Inhibition of INSR at 10 uM
[34] = target: PI3-kinase p110-alpha/p85-alpha (Homo sapiens) (UniProt P27986+P42336); experiment: Inhibition of PIK3CA/PIK3R1 at 10 uM; assay type: protein-complex assay
[35] = target: Dual specificity protein kinase CLK1 (Homo sapiens) (UniProt P49759); experiment: Inhibition of CLK1 at 10 uM
[36] = target: Tyrosine-protein kinase Lck (Homo sapiens) (UniProt P06239); experiment: Inhibition of LCK at 10 uM
[37] = target: cAMP-dependent protein kinase catalytic subunit alpha (Homo sapiens) (UniProt P17612); experiment: Inhibition of PKACA at 10 uM
[38] = target: Leucine-rich repeat serine/threonine-protein kinase 2 (Homo sapiens) (UniProt Q5S007); experiment: Inhibition of LRRK2 at 10 uM
[39] = target: Serine/threonine-protein kinase PLK3 (Homo sapiens) (UniProt Q9H4B4); experiment: Inhibition of PLK3 at 10 uM
[40] = target: Cyclin-dependent kinase 5/CDK5 activator 1 (Homo sapiens) (UniProt Q00535+Q15078); experiment: Inhibition of CDK5/p25 at 10 uM; assay type: protein-complex assay
[41] = target: Receptor-interacting serine/threonine-protein kinase 2 (Homo sapiens) (UniProt O43353); experiment: Inhibition of RIPK2 at 10 uM
[42] = target: Serine/threonine-protein kinase 16 (Homo sapiens) (UniProt O75716); experiment: Inhibition of STK16 at 10 uM
[43] = target: Receptor-type tyrosine-protein kinase FLT3 (Homo sapiens) (UniProt P36888); experiment: Inhibition of FLT3 at 10 uM
[44] = Solubility of the compound; assay type: physicochemical
[45] = target: Serine/threonine-protein kinase Chk1 (Homo sapiens) (UniProt O14757); experiment: Inhibition of CHEK1 at 10 uM
[46] = target: Cyclin-dependent kinase 1/cyclin B1 (Homo sapiens) (UniProt P06493+P14635); experiment: Inhibition of CDK1/cyclin B at 10 uM; assay type: protein-complex assay
[47] = target: Dual specificity tyrosine-phosphorylation-regulated kinase 1B (Homo sapiens) (UniProt Q9Y463); experiment: Inhibition of DYRK1B at 10 uM
[48] = target: Mitogen-activated protein kinase 1 (Homo sapiens) (UniProt P28482); experiment: Inhibition of MAPK1 at 10 uM

Sequence of Mitogen-activated protein kinase 8 (P45983 whole entry): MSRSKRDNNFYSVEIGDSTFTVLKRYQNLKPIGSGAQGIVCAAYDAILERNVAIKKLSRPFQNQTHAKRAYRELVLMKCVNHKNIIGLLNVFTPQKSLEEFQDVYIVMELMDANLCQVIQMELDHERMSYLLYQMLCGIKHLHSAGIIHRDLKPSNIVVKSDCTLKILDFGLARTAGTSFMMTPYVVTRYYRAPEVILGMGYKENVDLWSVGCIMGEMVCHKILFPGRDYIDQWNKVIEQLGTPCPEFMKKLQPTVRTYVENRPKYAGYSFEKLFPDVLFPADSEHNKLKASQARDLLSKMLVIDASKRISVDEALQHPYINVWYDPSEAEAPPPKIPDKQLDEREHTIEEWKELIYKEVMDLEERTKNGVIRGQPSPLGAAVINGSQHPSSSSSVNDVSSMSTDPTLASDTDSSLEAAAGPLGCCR
T1 sequence (P53779 whole entry): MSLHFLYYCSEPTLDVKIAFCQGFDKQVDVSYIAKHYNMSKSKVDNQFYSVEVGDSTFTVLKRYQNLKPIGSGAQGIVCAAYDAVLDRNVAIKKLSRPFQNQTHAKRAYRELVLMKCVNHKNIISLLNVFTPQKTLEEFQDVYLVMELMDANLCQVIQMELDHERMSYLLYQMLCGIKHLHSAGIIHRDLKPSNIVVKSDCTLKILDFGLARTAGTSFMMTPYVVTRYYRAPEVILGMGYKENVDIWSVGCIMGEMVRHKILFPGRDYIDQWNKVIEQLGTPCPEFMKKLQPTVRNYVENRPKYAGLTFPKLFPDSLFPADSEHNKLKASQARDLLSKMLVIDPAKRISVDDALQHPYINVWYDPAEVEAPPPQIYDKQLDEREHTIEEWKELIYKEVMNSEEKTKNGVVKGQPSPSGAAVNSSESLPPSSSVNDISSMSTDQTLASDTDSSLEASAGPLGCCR
Sequence of Mitogen-activated protein kinase 9 (P45984 whole entry): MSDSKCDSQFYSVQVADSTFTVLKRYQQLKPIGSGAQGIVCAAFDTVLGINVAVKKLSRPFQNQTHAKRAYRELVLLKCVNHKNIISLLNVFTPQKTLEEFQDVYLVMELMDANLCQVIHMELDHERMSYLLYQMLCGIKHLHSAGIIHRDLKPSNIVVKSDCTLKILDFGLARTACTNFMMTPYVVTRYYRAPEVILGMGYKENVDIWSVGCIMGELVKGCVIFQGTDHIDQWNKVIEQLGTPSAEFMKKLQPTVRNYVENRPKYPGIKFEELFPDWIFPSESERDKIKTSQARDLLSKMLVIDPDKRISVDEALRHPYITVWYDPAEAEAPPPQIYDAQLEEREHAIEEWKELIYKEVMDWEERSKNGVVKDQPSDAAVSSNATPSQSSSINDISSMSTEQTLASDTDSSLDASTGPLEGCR
Sequence of Dual specificity protein kinase CLK1 (Homo sapiens) (P49759 whole entry, looked up): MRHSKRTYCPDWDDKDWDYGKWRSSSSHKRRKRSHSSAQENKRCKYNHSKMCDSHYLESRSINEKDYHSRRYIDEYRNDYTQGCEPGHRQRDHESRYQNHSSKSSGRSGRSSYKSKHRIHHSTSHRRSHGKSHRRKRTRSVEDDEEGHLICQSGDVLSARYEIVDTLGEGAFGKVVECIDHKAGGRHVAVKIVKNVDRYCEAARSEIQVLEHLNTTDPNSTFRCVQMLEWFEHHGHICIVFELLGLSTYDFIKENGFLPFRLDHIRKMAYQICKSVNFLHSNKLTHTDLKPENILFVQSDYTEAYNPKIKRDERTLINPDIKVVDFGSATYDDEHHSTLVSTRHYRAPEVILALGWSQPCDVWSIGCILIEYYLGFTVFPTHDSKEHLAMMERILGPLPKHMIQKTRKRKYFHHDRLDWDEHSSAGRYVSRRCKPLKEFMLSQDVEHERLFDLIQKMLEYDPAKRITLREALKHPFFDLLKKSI
Sequence of Serine/threonine-protein kinase PAK 4 (Homo sapiens) (O96013 whole entry, looked up): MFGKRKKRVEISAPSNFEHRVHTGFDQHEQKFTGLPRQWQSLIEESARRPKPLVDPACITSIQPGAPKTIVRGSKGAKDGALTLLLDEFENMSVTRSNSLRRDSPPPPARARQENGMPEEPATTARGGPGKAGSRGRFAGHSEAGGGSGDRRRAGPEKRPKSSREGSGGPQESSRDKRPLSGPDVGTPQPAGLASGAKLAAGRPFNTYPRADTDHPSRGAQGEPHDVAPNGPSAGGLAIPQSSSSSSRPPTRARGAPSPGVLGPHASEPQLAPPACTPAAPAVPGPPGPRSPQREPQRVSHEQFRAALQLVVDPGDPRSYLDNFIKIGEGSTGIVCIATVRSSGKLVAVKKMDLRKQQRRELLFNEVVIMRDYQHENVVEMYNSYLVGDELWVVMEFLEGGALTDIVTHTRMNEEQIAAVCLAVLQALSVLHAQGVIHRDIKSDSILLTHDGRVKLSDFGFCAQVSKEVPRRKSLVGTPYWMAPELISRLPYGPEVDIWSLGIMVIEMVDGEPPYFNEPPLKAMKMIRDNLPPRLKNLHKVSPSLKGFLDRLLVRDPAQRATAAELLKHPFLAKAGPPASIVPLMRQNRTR
Sequence of Serine/threonine-protein kinase MARK2 (Homo sapiens) (Q7KZI7 whole entry): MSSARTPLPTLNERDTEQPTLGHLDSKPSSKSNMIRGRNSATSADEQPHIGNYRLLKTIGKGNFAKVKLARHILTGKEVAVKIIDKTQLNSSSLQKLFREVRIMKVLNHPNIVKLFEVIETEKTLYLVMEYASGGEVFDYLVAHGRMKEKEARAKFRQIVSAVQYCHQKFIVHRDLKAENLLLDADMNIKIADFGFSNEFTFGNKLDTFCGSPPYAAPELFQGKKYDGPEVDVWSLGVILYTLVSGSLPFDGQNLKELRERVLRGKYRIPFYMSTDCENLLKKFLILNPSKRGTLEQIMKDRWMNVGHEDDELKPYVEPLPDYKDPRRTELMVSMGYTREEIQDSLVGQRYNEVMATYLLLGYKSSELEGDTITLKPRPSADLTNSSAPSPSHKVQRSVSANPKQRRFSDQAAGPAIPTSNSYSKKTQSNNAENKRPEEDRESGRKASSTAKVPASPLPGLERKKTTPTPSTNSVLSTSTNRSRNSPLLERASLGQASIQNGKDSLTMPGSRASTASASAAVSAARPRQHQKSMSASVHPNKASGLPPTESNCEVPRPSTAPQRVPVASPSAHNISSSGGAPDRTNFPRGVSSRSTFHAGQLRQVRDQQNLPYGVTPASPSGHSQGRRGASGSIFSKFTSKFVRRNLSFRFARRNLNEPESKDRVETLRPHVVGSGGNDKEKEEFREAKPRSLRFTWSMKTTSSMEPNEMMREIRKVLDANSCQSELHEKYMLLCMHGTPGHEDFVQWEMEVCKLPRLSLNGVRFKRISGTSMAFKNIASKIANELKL
Sequence of RAF proto-oncogene serine/threonine-protein kinase (Homo sapiens) (P04049 whole entry): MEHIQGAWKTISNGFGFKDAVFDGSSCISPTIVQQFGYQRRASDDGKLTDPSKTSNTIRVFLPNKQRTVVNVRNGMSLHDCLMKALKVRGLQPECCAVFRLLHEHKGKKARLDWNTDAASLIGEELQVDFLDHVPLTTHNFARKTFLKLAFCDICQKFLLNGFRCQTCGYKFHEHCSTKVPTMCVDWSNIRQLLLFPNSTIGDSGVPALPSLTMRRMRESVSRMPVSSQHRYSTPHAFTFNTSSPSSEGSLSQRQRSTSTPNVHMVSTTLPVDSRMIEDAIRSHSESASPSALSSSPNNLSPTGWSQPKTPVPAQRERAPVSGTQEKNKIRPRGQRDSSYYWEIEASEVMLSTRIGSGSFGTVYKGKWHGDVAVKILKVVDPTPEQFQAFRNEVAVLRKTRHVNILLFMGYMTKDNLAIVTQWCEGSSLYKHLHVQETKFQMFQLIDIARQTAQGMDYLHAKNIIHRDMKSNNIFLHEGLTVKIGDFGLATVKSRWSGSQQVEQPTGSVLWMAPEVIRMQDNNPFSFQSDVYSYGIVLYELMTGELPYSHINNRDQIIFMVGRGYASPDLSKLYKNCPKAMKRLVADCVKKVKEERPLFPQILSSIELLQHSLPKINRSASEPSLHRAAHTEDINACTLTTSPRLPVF
Sequence of Serine/threonine-protein kinase PLK1 (Homo sapiens) (P53350 whole entry): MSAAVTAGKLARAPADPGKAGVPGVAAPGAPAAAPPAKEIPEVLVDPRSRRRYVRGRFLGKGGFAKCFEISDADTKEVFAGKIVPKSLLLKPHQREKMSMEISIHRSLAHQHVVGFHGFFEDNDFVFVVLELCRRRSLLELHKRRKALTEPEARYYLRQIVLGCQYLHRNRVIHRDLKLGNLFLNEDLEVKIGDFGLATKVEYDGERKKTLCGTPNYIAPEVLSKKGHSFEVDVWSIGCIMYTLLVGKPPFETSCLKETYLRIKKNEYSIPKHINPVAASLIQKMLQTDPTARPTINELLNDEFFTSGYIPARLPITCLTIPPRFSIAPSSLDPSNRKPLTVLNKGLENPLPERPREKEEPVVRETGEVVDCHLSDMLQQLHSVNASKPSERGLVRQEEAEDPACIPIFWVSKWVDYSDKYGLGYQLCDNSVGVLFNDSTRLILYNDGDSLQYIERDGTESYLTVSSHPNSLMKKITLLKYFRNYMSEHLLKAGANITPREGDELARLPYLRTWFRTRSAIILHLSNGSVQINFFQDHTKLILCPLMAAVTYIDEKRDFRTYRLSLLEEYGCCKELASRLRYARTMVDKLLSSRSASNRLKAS
Sequence of Glycogen synthase kinase-3 beta (Homo sapiens) (P49841 whole entry, looked up): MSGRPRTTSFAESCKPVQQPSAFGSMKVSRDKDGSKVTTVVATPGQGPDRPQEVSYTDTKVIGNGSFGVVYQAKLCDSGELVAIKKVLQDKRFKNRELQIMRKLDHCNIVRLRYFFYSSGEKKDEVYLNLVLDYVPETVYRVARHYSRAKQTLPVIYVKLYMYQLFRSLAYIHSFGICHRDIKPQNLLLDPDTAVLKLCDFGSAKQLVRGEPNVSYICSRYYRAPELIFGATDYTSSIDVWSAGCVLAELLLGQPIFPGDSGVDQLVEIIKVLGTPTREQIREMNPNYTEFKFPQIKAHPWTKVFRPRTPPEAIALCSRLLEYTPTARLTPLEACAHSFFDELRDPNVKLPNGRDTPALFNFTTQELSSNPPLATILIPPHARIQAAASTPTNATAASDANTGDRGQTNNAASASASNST

c1ccc2cc(-c3n[nH]cc3-c3ccncc3)ccc2c1
remaining at 1 h [1]: 73%
Papp A→B at 2 h, 5 µM [2]: 16.9 ×10⁻⁶ cm/s
remaining at 0.5 h [3]: 52%
IC50 [4]: 7.15 µM
remaining at 1 h [5]: 100%
IC50 [6]: 0.245 µM
remaining at 0.5 h [7]: 1%
IC50 [8]: 0.864 µM
Ratio [9]: 1.14

c1ccc2cc(-c3cnnn3-c3ccncc3)ccc2c1
remaining at 1 h [1]: 78%
Papp A→B at 2 h, 5 µM [2]: 37.9 ×10⁻⁶ cm/s
remaining at 0.5 h [3]: 12%
IC50 [4]: > 50 µM
remaining at 1 h [5]: 90%
IC50 [6]: 4.81 µM
remaining at 0.5 h [7]: 0%
IC50 [8]: 18.6 µM

S=c1[nH]nc(-c2ccncc2)n1-c1ccc2ccccc2c1
inhibition [10]: 25%
inhibition [11]: 0%
inhibition [12]: 39%
inhibition [13]: 0%
inhibition [14]: 1%
inhibition [15]: 49%
remaining at 1 h [1]: 8%
inhibition [16]: 12%
inhibition [17]: 1%
remaining at 0.5 h [3]: 100%
inhibition [18]: 0%
inhibition [19]: 46%
inhibition [20]: 1%
inhibition [21]: 8%
inhibition [22]: 25%
inhibition [23]: 8%
inhibition [24]: 44%
inhibition [25]: 45%
inhibition [26]: 0%
inhibition [27]: 26%
Ratio IC50 [28]: > 10
inhibition [29]: 28%
inhibition [30]: 11%
inhibition [31]: 22%
inhibition [32]: 73%
inhibition [33]: 5%
inhibition [34]: 42%
inhibition [35]: 5%
IC50 [4]: 12.5 µM
inhibition [36]: 0%
remaining at 1 h [5]: 1%
inhibition [37]: 93%
inhibition [38]: 13%
inhibition [39]: 94%
inhibition [40]: 19%
inhibition [41]: 4%
inhibition [42]: 0%
inhibition [43]: 41%
IC50 [6]: 0.559 µM
solubility [44]: 100 µM (≈ 30.4 µg/mL)
inhibition [45]: 0%
remaining at 0.5 h [7]: 100%
inhibition [46]: 3%
IC50 [8]: 2.98 µM
inhibition [47]: 16%
Ratio [9]: 1.12
inhibition [48]: 2%

S=c1[nH]nc(-c2ccncc2)n1-c1cnc2ccccc2c1
IC50 [4]: > 50 µM
IC50 [6]: > 50 µM
solubility [44]: 100 µM (≈ 30.5 µg/mL)
IC50 [8]: > 50 µM

S=c1[nH]nc(-c2ccncc2)n1-c1ccc2ncccc2c1
IC50 [4]: > 50 µM
IC50 [6]: 31.8 µM
solubility [44]: 15 µM (≈ 4.58 µg/mL)
IC50 [8]: > 50 µM

Clc1nnc(-c2ccncc2)n1-c1ccc2ccccc2c1
IC50 [4]: > 50 µM
IC50 [6]: 30.4 µM
solubility [44]: 78 µM (≈ 23.9 µg/mL)
IC50 [8]: > 50 µM

Cc1cc(-c2n[nH]c(=S)n2-c2cnc3ccccc3c2)ccn1
IC50 [4]: > 50 µM
IC50 [6]: > 50 µM
solubility [44]: 100 µM (≈ 31.9 µg/mL)
IC50 [8]: > 50 µM

— ChEMBL document CHEMBL1781927, “Highly selective c-Jun N-terminal kinase (JNK) 3 inhibitors with in vitro CNS-like pharmacokinetic properties II. Central core replacement” (Bioorg Med Chem Lett, 2011)
